Screening results as filed in PubChem.
This is a sample that favours compounds with a hit; in the whole collection about 2.3% have one here.
core dimer inh: inhibitors of HCV core protein dimerization, primary screen, biochemical, TR-FRET, high-throughput | AID 1899, 2009 | inhibition, % at 5 µM | actives 0.33% (n = 300,000) | TR-FRET GST/Flag-core106 dimerization, 1536-well;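 active = inhibition above the mean of all tested compounds plus 3 SD, set per screening campaign, cut at about 45% in these data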
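Assay system: Tagged HCV core106 pair (GST and Flag) | Buffer or medium: KF-containing HEPES buffer, pH 7.45, DTT, CHAPS, BSA | Also added: Eu donor and XL665 acceptor anti-tag antibodies | Dosing: One concentration, 5 µM, in 0.5% DMSO | Timing: 4 h at 22.5 °C | Technique: TR-FRET 671 and 617 nm emission | Repeats: Singlicate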
EBV gp42 block: Epstein-Barr virus gp42 inhibitors, primary screen, biochemical, uHTS, fluorescence polarization. inhibition, % (tested at 21.74 µM). Fluorescence polarization binding assay, mP read-out. actives 0.42% (n = 220,000). Glycoprotein 42 (Epstein-Barr virus (strain AG876)), Q1HVG2; in the data active = inhibition above about 50%
ZTA counter: ZTA (EBV) inhibition in EBNA-1 counter-screen; ZTA-DNA binding, fluorescence polarization; inhibition, % at 11 µM; actives 0.15% (n = 320,000); P03206; AID 2234; in the data active = inhibition above about 33%
Target sequence (P03206 whole entry, looked up): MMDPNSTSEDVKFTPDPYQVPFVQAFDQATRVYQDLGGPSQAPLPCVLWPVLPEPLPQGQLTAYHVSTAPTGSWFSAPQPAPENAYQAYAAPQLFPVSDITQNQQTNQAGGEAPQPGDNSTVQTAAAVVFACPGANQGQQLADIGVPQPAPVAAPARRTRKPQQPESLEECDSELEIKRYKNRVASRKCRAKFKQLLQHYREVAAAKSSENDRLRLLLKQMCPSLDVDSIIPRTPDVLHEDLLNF
HCV NS3 hel inh: inhibitors of HCV NS3 helicase, primary screen, biochemical, Cy5 molecular beacon fluorescence; Hepatitis C virus NS3 helicase; NS3 helicase DNA unwinding; inhibition, % at 10.9 µM; actives 0.56% (n = 290,000);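 active = inhibition above the mean of all tested compounds plus 3 SD, set per campaign, cut at about 35% in these data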;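 note: 0% = DMSO wells and 100% = thioflavine S control wells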
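Material: hepatitis C virus NS3 helicase domain fragment enzyme; measured by: Cy5 fluorescence, 0 and 60 min reads; control set: DMSO and thioflavine S; incubation: 60 min unwinding reaction at 25 °C after ATP addition; read-out basis: % inhibition from 60/0 min fluorescence ratio, DMSO 0%, thioflavine S 100%; repeats: singlicate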
GPR7 antag: GPR7 receptor antagonists, primary screen, cell-based, fluorescence, single concentration; GPR7-expressing cells, fluorescence antagonist assay; inhibition, % at 4.4 µM; actives 1.1% (n = 290,000); in the data active = inhibition above about 16%, passing the limit was not always enough;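 note: cells stimulated with the agonist NPW; 0% = agonist with vehicle and 100% = vehicle without agonist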
Target sequence (P48145 whole entry, looked up): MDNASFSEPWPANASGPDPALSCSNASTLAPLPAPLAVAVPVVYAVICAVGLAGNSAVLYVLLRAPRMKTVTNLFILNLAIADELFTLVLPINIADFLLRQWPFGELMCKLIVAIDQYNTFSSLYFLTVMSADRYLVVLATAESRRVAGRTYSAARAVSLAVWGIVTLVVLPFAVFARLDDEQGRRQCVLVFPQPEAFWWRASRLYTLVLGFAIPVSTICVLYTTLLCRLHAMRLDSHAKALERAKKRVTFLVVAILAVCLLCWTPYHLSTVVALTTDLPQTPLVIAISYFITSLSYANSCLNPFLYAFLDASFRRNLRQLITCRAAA
EBNA-1 inhibitor: EBNA-1 DNA-binding inhibitors, primary screen, biochemical, fluorescence polarization. actives 0.34% (n = 300,000). inhibition, % at 14.8 µM. AID 1950, 2009; in the data active = inhibition above about 28%
NS3 helicase cf: HCV NS3 helicase inhibitors, retest, confirmation, biochemical, Cy5 molecular beacon fluorescence, triplicate; shares compounds with HCV NS3 hel inh; NS3 helicase DNA unwinding; inhibition, % at 10.9 µM; actives 31% (n = 1,600); AID 1943, 2009;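 active = inhibition above the mean of all tested compounds plus 3 SD, cutoff set per campaign, cut at about 36% in these data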
FID counter trip: compounds displacing fluorescent DNA intercalator, artefact control for HCV NS3 helicase inhibitor project, biochemical, FID fluorescence, triplicate; DNA fluorescent intercalator displacement; actives 4% (n = 1,600); inhibition, % at 7.9 µM; shares compounds with HCV NS3 hel inh; in the data active = inhibition above about 37%;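 note: 0% = vehicle and 100% = reference compound; higher means more displacement of ethidium bromide from the DNA hairpin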
Numbers without * were called inactive; x = no result shown.

SMILES | core dimer inh | EBV gp42 block | ZTA counter | HCV NS3 hel inh | GPR7 antag | EBNA-1 inhibitor | NS3 helicase cf | FID counter trip
CCOC(=O)/C(=C/c1c[nH]c2ccccc12)NC(C)=O | -9 | 4 | -12 | -1 | -10 | -13 | x | x
CSCC[C@H](NC(=O)c1cccs1)C(=O)N1CCC2(CC1)NCCc1[nH]cnc12 | -6 | x | -1 | -15 | -8 | -6 | x | x
CCCCN1Cc2c(nc3cc(-c4ccco4)[nH]n3c2=O)C1=O | -7 | -2 | 21 | 49* | 1 | 17 | -4 | 7
Cc1c(CC(=O)O)c(=O)oc2cc(OCc3ccc(F)cc3Cl)ccc12 | -1 | x | -6 | 48* | 11 | -3 | 51* | -12
COc1ccc(C(=O)N/N=C/c2ccc(OC)c(COc3ccc(F)cc3)c2)cc1 | 10 | x | -6 | -9 | -21 | -2 | x | x
O=C(COc1ccccc1)Nc1nnc(-c2ccc(F)cc2)o1 | -23 | x | -5 | 60* | -19 | 3 | -20 | -15
NS(=O)(=O)c1ccc(CCNC(=O)c2ccc(Cl)s2)cc1 | 0 | x | 1 | 9 | -7 | -3 | x | x
COc1cc(C(O)CO)ccc1OS(=O)(=O)O (centres undefined) | 11 | x | 21 | x | x | 8 | x | x
CCCCCOC(=O)c1[nH]c2c(c1C)C(=O)CC(c1ccco1)C2 (centres undefined) | 17 | -15 | 2 | 41* | -9 | -5 | 17 | 0
CN1C(=O)C(Cl)(Cl)C(=O)c2ccccc21 | x | -19 | x | 53* | -8 | x | -15 | 3
COc1ccc(OC)c(NC(=O)CN2C(=O)C3(OCCCO3)c3ccccc32)c1 | 2 | -6 | -3 | 54* | 0 | 6 | -2 | -22
O=C(/C=C/c1ccco1)NC(=S)Nc1cccc(C(=O)O)c1 | 9 | x | 21 | 52* | -9 | 5 | 30 | 11
c1ccc(-n2ncc3c(N4CCCCC4)ncnc32)cc1 | -4 | -3 | -13 | -17 | 0 | 6 | x | x
CN(C)CCNC(=S)NC1CCCCC1 | -3 | 2 | 6 | -13 | -6 | -11 | x | x
CCOC(=O)[C@@H]1[C@H]2COc3ccccc3[C@@H]2N2C(=O)N(c3ccc(C)cc3)C(=O)[C@]12C | -8 | x | -11 | -9 | -4 | 0 | x | x
COc1ccc(CCN2C(=O)CC(Nc3ccc(N4CCOCC4)cc3)C2=O)cc1OC (centres undefined) | -1 | -4 | 12 | 46* | -1 | -1 | 2 | -18
COc1ccc(S(=O)(=O)N2CCN(Cc3ccccc3)CC2)cc1OC | x | x | x | 97* | -19 | x | -13 | -8
COc1ccc(N(CC(=O)NCCC2=CCCCC2)S(=O)(=O)c2c(C)[nH]c(=O)[nH]c2=O)cc1 | 5 | -10 | 16 | 37* | -4 | 4 | -20 | -32
CCC(C)(C(=O)NC1CCCCC1)N(C(=O)CNC(=O)c1ccccc1)c1c(C)n(C)n(-c2ccccc2)c1=O (centres undefined) | 5 | -8 | 23 | 0 | -1 | 4 | x | x
COc1ccc(CCNC(=O)c2cc(-c3ccco3)nc3ccccc23)cc1 | 65* | x | 3 | 53* | -3 | -3 | 7 | -17
Cc1ccc(-c2csc(N/N=C/c3ccco3)n2)c(C)c1 | 2 | 7 | 10 | 40* | -15 | 6 | -10 | 10
O=C(c1ccco1)N1CCN(C(=O)c2[nH]ncc2[N+](=O)[O-])CC1 | 3 | -6 | 0 | 37* | 12 | -15 | -17 | 6
O=C(N/N=C/c1ccsc1)c1ccc2ccccc2n1 | 4 | 2 | -3 | -7 | -6 | -8 | x | x
C(=N\N1CCN(C2c3ccccc3-c3ccccc32)CC1)/c1ccncc1 | 8 | 7 | 9 | -4 | 8 | 11 | x | x
CCOC(=O)c1ccc2c(c1)C1C=CCC1C(C(=O)O)N2 (centres undefined) | 88* | 84* | 23 | 39* | -4 | 19 | 91* | -6
SMILES | core dimer inh | EBV gp42 block | ZTA counter | HCV NS3 hel inh | GPR7 antag | EBNA-1 inhibitor | NS3 helicase cf | FID counter trip
CC(=O)N(C)c1ccc(N=Cc2c(O)ccc3ccccc23)cc1 | -2 | x | -12 | 36* | -2 | -8 | 2 | 7
COc1ccc(C(=O)NC(=O)COC(=O)c2ccc(C)o2)cc1 | x | x | -15 | x | x | x | x | x
COCc1cc(C)nc(OCC(=O)N/N=C/c2ccc(-c3cc([N+](=O)[O-])ccc3C)o2)c1C#N | 35 | 1 | 14 | -4 | -8 | 6 | x | x
COC(c1ccc(Cl)cc1)(c1ccc(Cl)cc1)C(Oc1nccc(C)n1)C(=O)O (centres undefined) | 17 | x | 9 | 30 | -11 | 4 | x | x
O=C(Nc1ccc(Nc2ccccc2)cc1)c1ccc(Br)cc1 | -1 | x | 4 | 14 | -15 | -6 | x | x
COc1ccc(C(=O)c2coc3c2C(=O)C(=O)c2ccccc2-3)cc1 | -1 | -10 | 3 | 41* | 13 | 7 | -8 | -3
CCOc1ccc(-c2ccc(/C=C3/C(=N)N4C(C)=CSC4=NC3=O)o2)c([N+](=O)[O-])c1 | 36 | 2 | 4 | 48* | -11 | -7 | -3 | 2
CSc1nccc(-c2nn(-c3ccc(C)cc3)ccc2=O)n1 | 2 | -22 | 12 | -3 | 10 | 6 | x | x
COc1ccc(-c2nnn(CC(=O)N(Cc3ccco3)C(C(=O)NCC3CCCO3)c3ccco3)n2)cc1 (centres undefined) | 6 | -5 | 2 | 45* | 18 | 2 | -9 | -32
CCCCN(C(=O)Cn1nnc2ccccc21)C(C(=O)NCCOC)c1cccs1 (centres undefined) | -1 | -20 | 12 | 21 | 2 | 8 | x | x
O=C(COc1ccccc1)NNC(=O)COc1ccc([N+](=O)[O-])cc1 | 5 | -7 | 11 | 3 | -8 | -1 | x | x
CCc1cc(=O)oc2cc(C)c(CN3CCCC3)c(O)c12 | 86* | 10 | 0 | 39* | 3 | 22 | 30 | 8
O=S(=O)(c1cnc(Cl)c(Cl)c1)N1CCc2ccccc21 | 0 | -3 | -5 | 24 | 14 | 3 | x | x
O=C(N/C(=C\c1ccccc1)C(=O)N1CCOCC1)c1ccccc1Cl | -22 | x | -11 | 36* | -13 | -4 | -7 | -8
CN(C(=O)CSc1nnnn1-c1ccc(O)cc1)C1CCS(=O)(=O)C1 (centres undefined) | 2 | 0 | 2 | 1 | 5 | 6 | x | x
OCCCNc1ncnc2oc(-c3ccccc3)c(-c3ccccc3)c12 | x | x | x | -7 | -22 | x | x | x
